Results published in ChEMBL document CHEMBL4043083, “Design and synthesis of bicyclic acetals as Beta Secretase (BACE1) inhibitors” (Bioorg Med Chem, 2017).

What was measured:
[1] = biological target: T1, Beta-secretase 1 (Homo sapiens, UniProt P56817); assay: Inhibition of BACE1 (unknown origin) at 10 uM pre-incubated for 10 mins before addition of fluorescent substrate HiLyte FluorTM 488-Glu-Val-Asn-Leu-Asp-Ala-Glu-Phe-Lys and measured over 30 mins
In short: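 BACE1 (1 µg/mL) preincubated with inhibitor at 10 µM, 10 min, 25 °C, then reaction started by adding the internally quenched substrate (QXL 520 quencher). Fluorescence (ex 490/em 520 nm) read over 30 min at 25 °C. Percent inhibition = (1−Vs/Vo)×100 from initial velocities with and without inhibitor.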

[2] = biological target: T1, Beta-secretase 1; assay: Inhibition of BACE1 (unknown origin) pre-incubated for 10 mins before addition of fluorescent substrate HiLyte FluorTM 488-Glu-Val-Asn-Leu-Asp-Ala-Glu-Phe-Lys and measured over 30 mins
In short: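 Kit-based fluorometric BACE1 assay. Enzyme at 1 µg/mL, preincubated 10 min at 25 °C with inhibitor across 0.003–30 µM before substrate (QXL 520-quenched) addition. Initial velocities taken from ex 490/em 520 nm fluorescence over 30 min at 25 °C. IC50 from the dose-response, run in triplicate in three independent experiments, given as mean ± SD.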

T1 sequence (P56817 whole entry): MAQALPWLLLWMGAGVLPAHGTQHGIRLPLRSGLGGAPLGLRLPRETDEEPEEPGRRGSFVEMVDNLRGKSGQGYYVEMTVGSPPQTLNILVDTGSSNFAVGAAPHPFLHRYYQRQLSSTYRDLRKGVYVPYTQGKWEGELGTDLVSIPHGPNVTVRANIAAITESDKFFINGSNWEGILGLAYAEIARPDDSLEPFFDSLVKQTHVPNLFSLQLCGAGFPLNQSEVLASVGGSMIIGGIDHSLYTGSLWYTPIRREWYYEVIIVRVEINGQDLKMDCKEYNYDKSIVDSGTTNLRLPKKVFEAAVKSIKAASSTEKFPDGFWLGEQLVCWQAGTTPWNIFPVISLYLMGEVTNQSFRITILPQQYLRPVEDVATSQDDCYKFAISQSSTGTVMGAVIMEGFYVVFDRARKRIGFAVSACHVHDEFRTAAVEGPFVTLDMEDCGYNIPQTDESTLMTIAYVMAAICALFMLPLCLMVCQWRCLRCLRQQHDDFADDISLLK

SMILES	inhibition [1] [%]	IC50 [2] [nM]
O=C([C@@H]1O[C@@]2(c3ccccc3)CN(Cc3ccccc3)C(=O)[C@@H]1O2)N1CCOCC1	0	–
CCOC(=O)N1CCN(C(=O)[C@@H]2O[C@@H]3O[C@H]2C(=S)N(Cc2ccccc2)[C@H]3Cc2ccccc2)CC1	16	–
COC(=O)[C@H]1O[C@H]2O[C@@H]1C(=S)N(Cc1ccccc1)[C@@H]2Cc1ccccc1	9	–
CCOC(=O)N1CCN(C(=O)[C@@H]2O[C@H]3CN(Cc4ccccc4)C(=S)[C@@H]2O3)CC1	0	–
COC(=O)[C@H](c1ccccc1)N1C[C@@H]2O[C@@H](C(=O)N3CCCCC3)[C@@H](O2)C1=O	0	–
CCOC(=O)N1CCN(C(=O)[C@H]2O[C@H]3O[C@@H]2C(=S)N(Cc2ccccc2)[C@@H]3Cc2ccccc2)CC1	5	–
O=C([C@@H]1O[C@@H]2O[C@H]1C(=S)N(Cc1ccccc1)[C@H]2Cc1ccccc1)N1CCOCC1	0	–
COC(=O)[C@@H]1O[C@H]2CN(Cc3ccccc3)C(=S)[C@@H]1O2	16	–
COC(=O)[C@H](CC(C)C)N1C[C@@H]2O[C@@H](C(=O)N3CCCCC3)[C@@H](O2)C1=O	46	–
C#CCNC(=O)[C@@H]1O[C@H]2CN(Cc3ccccc3)C[C@@H]1O2	0	–
O=C(NC1CCCCC1)[C@@H]1O[C@@]2(c3ccccc3)CN(C(c3ccccc3)c3ccccc3)C(=O)[C@@H]1O2	0	–
C#CCNC(=O)[C@@H]1O[C@@H]2O[C@H]1C(=O)N(Cc1ccccc1)[C@H]2Cc1ccccc1	29	–
O=C([C@@H]1O[C@H]2CN(Cc3ccccc3)C(=S)[C@@H]1O2)N1CCOCC1	10	–
CC(C)C[C@@H](CO)NC(=O)[C@H]1O[C@@H]2CN(Cc3ccccc3)C(=O)[C@H]1O2	0	–
O=C([C@@H]1O[C@H]2CN(Cc3ccccc3)C(=O)[C@@H]1O2)N1CCCCC1	36	–
CC(C)C[C@H](CO)NC(=O)[C@@H]1O[C@H]2CN(Cc3ccccc3)C(=O)[C@@H]1O2	0	–
O=C([C@@H]1O[C@@H]2O[C@H]1C(=O)N(Cc1ccccc1)[C@H]2Cc1ccccc1)N1CCCCC1	15	–
COC(=O)[C@@H]1O[C@@H]2O[C@H]1C(=S)N(Cc1ccccc1)[C@H]2Cc1ccccc1	61	2600
O=C([C@H]1O[C@H]2O[C@@H]1C(=S)N(Cc1ccccc1)[C@@H]2Cc1ccccc1)N1CCOCC1	32	–
CC(C)C[C@@H](CO)NC(=O)[C@@H]1O[C@H]2CN(Cc3ccccc3)C(=O)[C@@H]1O2	8	–
CC(C)C[C@H](CO)NC(=O)[C@H]1O[C@@H]2CN(Cc3ccccc3)C(=O)[C@H]1O2	0	–
